Calls of active or inactive are those of the source.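 Rule for the calls: active = compounds whose fitted half-maximal concentration for reducing fibroblast viability is 100 µM or lower; inactive = the rest.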
assay: inhibition of LL 47 lung fibroblast growth, concentration-response curve, selectivity screen for endothelial cell growth inhibitor project, cellular system, ATP luminescence readout (AID 821); conditions: LL 47 lung fibroblast viability, ATP luminescence; at 20 µM (top of the series);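 note: 100% = median of untreated cell-only wells and 0% = no luminescence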
Procedure, shortened: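 assay system = LL 47 human lung fibroblasts | quantity = 1,150 cells per well | compound = dose series 0.039–20 µM final, 0.2% DMSO | incubation = overnight cell settling, then 72 h compound exposure at 37 °C | signal = CellTiter-Glo luminescence readout of viable cells | read-out basis = % viability versus median cell-only wells, four-parameter EC50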

SMILES | viability
Cc1cc(S(=O)(=O)N2CCN(Cc3ccc4c(c3)OCO4)CC2)cc(C)c1N1CCCC1=O | 100% (inactive)
N#C/C(=C/c1ccc(N2CCCCCC2)o1)c1ccc(Cl)cc1 | 100% (inactive)
O=c1[nH]c(=O)n(Cc2ccccc2)c2nc(-c3ccco3)cc(C(F)(F)F)c12 | 81% (inactive)
Cc1ccc(NC(=O)C(C)N2C(=O)c3ccccc3C2=O)cc1 (stereo not drawn) | 107% (inactive)
COc1cccc2c(C)nc(Nc3nc(CSc4nnc(C)s4)cc(=O)[nH]3)nc12 | 117% (inactive)
Cc1cc(Cl)ccc1N=c1ssnc1Cl | 104% (inactive)
Cc1cccc(Nc2nc(NCc3ccco3)nc(N3CCOCC3)n2)c1 | 80.4% (inactive)
OCCNc1nc2ccccc2n1-c1ncnc2sc3c(c12)CCC3 | 91.9% (inactive)
Cc1cccc(-c2nnc(NC(=O)c3ccc(Cl)cc3)o2)c1 | 87.4% (inactive)
CC(C)OCCCN1C(=O)c2[nH]nc(-c3ccccc3O)c2C1c1cccc(Cl)c1 (stereo not drawn) | 98.3% (inactive)
Cc1c(CCOC(=O)C2C3CC4CC(C3)CC2C4)sc[n+]1CC(=O)c1ccc(Br)cc1 (stereo not drawn) | 93.4% (inactive)
CCCCC[n+]1ccn(C2=C([O-])c3ccccc3C(=O)/C2=N\S(=O)(=O)c2ccccc2)c1 | 86.4% (inactive)
COc1ccc(CCn2c(=S)[nH]c3cc(C(=O)NCc4ccco4)ccc3c2=O)cc1OC | 108% (inactive)
Cc1ccc(C)c(C(C)NC(=O)C2C3CCC(O3)C2C(=O)O)c1 (stereo not drawn) | 94.5% (inactive)
O=C1CSC(c2ccccn2)N1Cc1cn2ccccc2n1 (stereo not drawn) | 99.9% (inactive)
COC(=O)c1cc(COc2ccc3c(c2)oc(=O)c2ccccc23)c(C)o1 | 120% (inactive)
Cc1cc2nc(C3CCN(CC4COc5ccccc5O4)CC3)[nH]c2cc1C (stereo not drawn) | 88.5% (inactive)
COc1ccccc1N1CCN(CC(=O)c2c(C)[nH]c3cc(C)ccc23)CC1 | 86.8% (inactive)
Cn1c(NC(=O)c2cccc(Cn3cc(Cl)cn3)c2)nc2ccccc21 | 103% (inactive)
CC1=C(C)CS(=O)N(S(=O)(=O)c2ccc(Cl)cc2)C1 (stereo not drawn) | 106% (inactive)
CCOc1c(Br)ccc2c1sc1nc[nH]c(=O)c12 | 102% (inactive)
Cc1ccsc1/C=C/C1=Cc2c(sc(NC(=O)CSc3n[nH]c(N)n3)c2C#N)C(C)(C)C1 | 112% (inactive)
Cc1ccccc1NC(=O)CSC(N)=O | 110% (inactive)
Cc1cc(NC(=O)COC(=O)C(Nc2ccc(C(F)(F)F)cc2Cl)C(C)C)no1 (stereo not drawn) | 90.8% (inactive)

SMILES | viability
CCOC(=O)c1cnc(-n2nc(C)cc2C)nc1NCc1ccc2c(c1)OCO2 | 96.5% (inactive)
O=C(Nc1nnc(-c2ccc3c(c2)OCCO3)o1)c1ccc(Cc2ccccc2)cc1 | 97.9% (inactive)
Cc1ccc(C)c(N2CCN(CCCNC(=O)Cn3cc4c(n3)CCCCC4)CC2)c1 | 83.3% (inactive)
Cn1c(=O)c2c(nc(Oc3ccc4c(c3)OCO4)n2Cc2ccc(Cl)cc2)n(C)c1=O | 87.5% (inactive)
CCOc1ccc(-c2n[nH]c(C)c2Oc2ccc(OC)cc2)c(O)c1 | 93.9% (inactive)
O=C(Nc1ccc2nn(-c3ccccc3)nc2c1)c1ccc2c(c1)OCO2 | 121% (inactive)
CC(C)(C)C1CC=C2C(C#N)=C(N)C(C#N)(C#N)C(c3cccs3)C2C1 (stereo not drawn) | 94.4% (inactive)
CC1(C)Cc2c(C#N)c(N3CCN(C(=O)c4ccco4)CC3)nc(Cc3ccccc3)c2CO1 | 87.4% (inactive)
Cc1cc(C)n(CC(O)Cn2c3ccc(Br)cc3c3cc(Br)ccc32)c(=O)n1 (stereo not drawn) | 119% (inactive)
Cc1ccc(C(C#N)c2ccc(C(=O)c3ccc(F)cc3)cc2)cc1 (stereo not drawn) | 97.1% (inactive)
Cn1cc(SCC(=O)Nc2nc3ccccc3s2)c2ccccc21 | 82.4% (inactive)
CC(=O)Nc1ccc(S(=O)(=O)NC2=C(N3CCN(Cc4ccccc4)CC3)C(=O)c3ccccc3C2=O)cc1 | 89.8% (inactive)
Cc1oc(-c2ccccc2F)nc1CN1CCC(C(=O)NCCC2=CCCCC2)CC1 | 83.4% (inactive)
O=C1c2[nH]nc(-c3ccccc3O)c2C(c2cccc(Cl)c2)N1Cc1ccco1 (stereo not drawn) | 98.4% (inactive)
CCOc1ccc(-c2nn3c(-c4ccccc4)nnc3s2)cc1 | 113% (inactive)
O=C1C2=C(NC(=S)NC2c2ccc(Cl)cc2)NC(c2ccc(Cl)cc2)N1c1ccc(Cl)cc1 (stereo not drawn) | 99.2% (inactive)
C=CCN1C(=Nc2cccnc2)SCC1(O)c1ccc(C)cc1 (stereo not drawn) | 86.4% (inactive)
O=C(NCCC1=CCCCC1)C1CCN(Cc2cnn(-c3ccccc3)c2-n2cccc2)CC1 | 92.5% (inactive)
CCOC(=O)c1cc2c(N)c(C(=O)c3cc(C#N)c(SC)nc3C)sc2nc1C | 101% (inactive)
Cc1ccc(Cn2c(=S)[nH]c3ccc(N4CCOCC4)cc3c2=O)o1 | 85% (inactive)
O=C(Nc1ccc2c(c1)CCC2)c1cnn2c1NC(c1ccco1)CC2C(F)(F)F (stereo not drawn) | 83.8% (inactive)
OC(C#Cc1ccccn1)c1cccs1 (stereo not drawn) | 98.2% (inactive)
Cc1ccc(-c2nnc(N3CCN(C(=O)CSc4ncn[nH]4)CC3)c3ccccc23)cc1 | 102% (inactive)
CCOC(=O)c1sc(NC(=O)CSc2nnnn2-c2ccc(C)c(C)c2)nc1C | 83.3% (inactive)

SMILES | viability
Cc1nn(-c2ccc(F)cc2)c(C)c1NS(=O)(=O)c1ccc(Cl)cc1 | 90.7% (inactive)
Cc1ccc2[nH]c3c(NCc4ccco4)ncnc3c2c1 | 85.1% (inactive)
Cc1ccc2c(c1)[nH]c1c(N3CCN(Cc4ccccc4)CC3)ncnc12 | 88.3% (inactive)
Cc1ccc2[nH]c(=O)c(C3C(C#N)=C(N)Oc4c3ccc3cccnc43)cc2c1 (stereo not drawn) | 86.9% (inactive)
COC(=O)C1=C(O)/C(=C\c2ccc(CNC(=O)C(=O)Nc3ccc(C)c(C)c3)o2)N=C1C | 101% (inactive)
CCOC(=O)c1c(NC(=O)C2COc3ccccc3O2)sc(C(C)=O)c1C (stereo not drawn) | 104% (inactive)
Nc1c(S(=O)(=O)c2ccccc2)c2nc3ccccc3nc2n1/N=C/c1cccc(O)c1 | 94.2% (inactive)
O=C(Nc1ccc2c(c1)OCO2)c1cc(C2CC2)on1 | 104% (inactive)
COc1cc2cc(C(c3nnnn3C3CCCC3)N3CCc4ccccc43)c(=O)[nH]c2cc1OC (stereo not drawn) | 92.9% (inactive)
CC(=O)Oc1ccc(N(C(C)=O)S(=O)(=O)c2cccs2)c2ccccc12 | 95.7% (inactive)
COc1ccc2nc3oc(C(=O)N4CCN(c5ccccc5F)CC4)cc3cc2c1 | 108% (inactive)
COC(=O)c1cc(NC(=O)c2c(Cl)nc3sccn23)cc(C(=O)OC)c1 | 91.8% (inactive)
Brc1ccccc1OCCCn1cnc2ccccc21 | 111% (inactive)
COc1ccc(OC)c(S(=O)(=O)N(C)CC(=O)N2CCN(c3ccc(F)cc3)CC2)c1 | 106% (inactive)
O=c1/c(=C/c2ccco2)sc2n1CN(c1cccc(Br)c1)CN=2 | 106% (inactive)
O=C(CSc1ncnc2c1oc1ccccc12)Nc1nc2ccccc2s1 | 105% (inactive)
O=C(COc1ccc(Cl)cc1)Nc1ccccc1C(=O)NCc1ccco1 | 82.7% (inactive)
CCN(CC)c1cc(C)c2cc(NC(=O)c3ccc(Br)o3)ccc2n1 | 93% (inactive)
COc1ccc2[nH]c(=O)c(CN(C3CCCCC3)C(c3nnnn3Cc3ccco3)C(C)C)cc2c1 (stereo not drawn) | 83.2% (inactive)
Cc1cc(C)c2c(c1)SC1=NC(c3ccccc3)(C(F)(F)F)NC(=O)N12 (stereo not drawn) | 102% (inactive)
O=S1(=O)c2ccccc2N=NN1Cc1cc(Cl)cc(Cl)c1 | 84.5% (inactive)
CCn1c(Cc2ccc(OC)cc2)nnc1SCC(=O)Nc1cccc(C(=O)OC)c1 | 96.9% (inactive)
CCCc1ccc(-c2cc(NC(=O)CSc3n[nH]c(N)n3)n(-c3ccccc3)n2)cc1 | 100% (inactive)
N=C1C(c2nc(-c3ccc(Cl)cc3)cs2)=C(O)CN1CCCN1CCOCC1 | 118% (inactive)

SMILES | viability
Cc1cccc(C)c1OCC(=O)N=Nc1c(O)[nH]c2ccc(Br)cc12 | 104% (inactive)
Cn1c(SCC(=O)Nc2ccc(N3CCOCC3)cc2)nnc1-c1ccccc1 | 109% (inactive)
Cc1nn(-c2ccc(Cl)cc2)c2sc(C(=O)N3CCN(c4ccccn4)CC3)cc12 | 91.4% (inactive)
COc1cc(-c2nnc(COc3ccc4cc(Br)ccc4c3)o2)cc(OC)c1OC | 127% (inactive)
CCOc1ccc(NS(=O)(=O)c2ccc(OCC(=O)NCCCOC)cc2)cc1 | 93.1% (inactive)
CCCOc1ccc(-c2nc(C#N)c(NCCCn3ccnc3)o2)cc1 | 90.9% (inactive)
CSc1nnc2n(-c3ccc(C)cc3)c(=O)c3c4c(sc3n12)COC(C(C)C)C4 (stereo not drawn) | 109% (inactive)
O/N=C1\CC/C(=N\O)c2nn(-c3ccccc3Cl)nc21 | 87.3% (inactive)
Cc1cccc2c1N(CCCOc1ccc(C(C)(C)C)cc1)C(=O)C2=O | 92.2% (inactive)
Cn1c(=O)c2cc(NCc3ccccc3)nnc2n(C)c1=O | 100% (inactive)
N#CCc1nc2c3c4c(sc3ncn2n1)CCCC4 | 102% (inactive)
CCCCC(=O)O[C@H]1CC[C@H]2[C@@H]3CCc4cc(O)ccc4[C@H]3CC[C@]12C | 84% (inactive)
COc1cc(NC(=O)Nc2ccccc2)c(OC)cc1NC(=O)CN1CCCCC1 | 82.8% (inactive)
Nc1nc(-c2ccccc2)cc(-c2ccccc2O)n1 | 104% (inactive)
c1ccc(-c2nccc(-c3ccc(-n4cnc5ccccc54)cc3)n2)cc1 | 115% (inactive)
N#Cc1nc(COc2ccc(-c3ccccc3)cc2)oc1NCCCN1CCOCC1 | 91.9% (inactive)
Cc1sc2nc(SCC(=O)c3cccs3)n(Cc3ccco3)c(=O)c2c1C | 87% (inactive)
COc1ccc2[nH]cc(C(=O)CN3CCN(C(=O)c4ccco4)CC3)c2c1 | 108% (inactive)
OC1(Cc2ccn[nH]2)CCCCC1 | 105% (inactive)
CC[n+]1cc(-c2ccccc2)nc(N2CCOCC2)n1 | 99.9% (inactive)
C/C(CC1CC2=C(CC1(C)C)C(C)(C)CCC2)=N\NC(N)=S (stereo not drawn) | 87.7% (inactive)
